L major viab = Leishmania major promastigote growth inhibition; hit rate 9% among 200,000; inhibition, % at 10 µM; AID 1063; Leishmania major promastigotes, resazurin fluorescence viability;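 further: promastigotes grown with compound for 44 hours at 28 °C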
Diaph inh CS = diaphorase inhibition or chemical oxidation counter-screen. diaphorase resazurin-to-resorufin fluorescence, NADH, 16 min; bacterial (C. kluyveri) enzyme, not human. inhibition, % at 20 µM. hit rate 0.69% among 190,000. AID 1217;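 active means primary screen inhibition at 20 µM above a set limit, cut at about 50% in these data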;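 further: plate controls were DMSO with full reaction for no effect and wells lacking NADH for full effect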
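Test system: Clostridium kluyveri diaphorase enzyme / Quantity: diaphorase at 0.14 U/mL in enzyme working solution / Incubation: 16-min room-temperature incubation before reading / Benchmarks: NADH-free wells as positive control, DMSO-only neutral wells / Signal: resorufin fluorescence 544/590 nm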
Diaph act CS = counter-screen for diaphorase-based assays: diaphorase activators and chemical reducers; activation factor at 20 µM; hit rate 0.005% among 190,000; Diaphorase/resazurin coupled assay, resorufin fluorescence, 16 min; stronger effect = higher value; 1 = vehicle wells, 0 = NADH-free wells;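 active means diaphorase activity raised at least twofold by the compound at 20 µM; inactive means activation factor below 2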
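Assay system: bacterial diaphorase enzyme (C. kluyveri) / Input: enzyme 0.07 U/mL final / Medium: 50 mM HEPES pH 7.4 with 4.542 mM MgCl2, 0.005% Tween 20 / Doses: single compound dose of 20 µM, 1% DMSO final / Incubation: 16 min enzyme reaction, ambient temperature / Signal: fluorescence, excitation 544 nm and emission 590 nm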
WT yeast gro inh = growth inhibition of WT yeast, mitochondrial fusion screen; hit rate 2.1% among 190,000; mitochondrial fusion phenotypic screen, WT strain; inhibition, % at 10 µM; in the data active means inhibition above about 58%; tested in S. cerevisiae
G6PDH CS = counter-screen for G6PDH assay hits: L. mesenteroides G6PDH inhibition; Purified L. mesenteroides G6PDH, diaphorase/resazurin coupled fluorescence, 45 min; inhibition, % at 5 µM; hit rate 0.12% among 200,000; AID 1020
L major 1uM = blocks Leishmania major promastigote growth at 1 uM, repeat screen; shares compounds with L major viab; L. major promastigote growth, resazurin fluorescence, 48 h; inhibition, % at 1 µM; hit rate 13% among 1,100;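 active means inhibition above about 50% in both repeat tests, limit read from the data; inconclusive means one repeat under the set limit, the other over it; inactive means both repeats under the set limit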
Active calls of the source: *; ? = inconclusive; . = no result given. In the library only some 11% were active in any assay of this set; here they are far more common. Unless noted, no stated cut-off is given here; in the data, active means inhibition above about 50%; inactive means the rest.

SMILES | L major viab | Diaph inh CS | Diaph act CS | WT yeast gro inh | G6PDH CS | L major 1uM
COC(=O)c1ccc(CSc2nnnn2Cc2ccccc2)cc1 | 97* | 16 | 0.8 | 13 | 4 | -15
CCSc1nnc2ccc(-c3ccco3)nn12 | -3 | 25 | 0.8 | -2 | 2 | .
CCOc1ccc(C(=S)N2CCN(C)CC2)cc1 | 38 | -8 | 1.1 | -3 | 6 | .
CCCCCCCCCCCCCCCCn1cc[n+](C)c1 | 101* | -225 | 3.2* | 96 | 1 | 99*
Clc1ccc(Cn2c(-c3cccnc3Cl)nc3ccccc32)cc1 | 46 | 13 | 0.9 | 8 | -1 | .
CCC(C)(C)c1ccc(Oc2ccc(N)cc2)cc1 | 95* | 24 | 0.8 | 89* | 3 | 14
COc1ccccc1-n1c(-c2ccc(Cl)cc2)c[nH]c1=S | -7 | 18 | 0.8 | -1 | -7 | .
CCN(Cc1cc(=O)n2ccsc2n1)c1cccc2ccccc12 | -2 | 41 | 0.6 | 79 | -5 | .
CNCCCC12CCC(c3ccccc31)c1ccccc12 | 97* | 5 | 0.9 | 25 | 15 | 1
CC(C)NC(=O)Cn1c(SCC(=O)N2c3ccccc3CC2C)nc2ccccc21 (centres undefined) | 13 | 11 | 0.9 | -5 | 12 | .
CCCCCCc1cc2cc(C(=O)Nc3ccccc3)c(=O)oc2cc1O | 86* | -6 | 1.1 | -9 | -8 | 4
CCOC(=O)N1CCN(C(=O)CSCC(=O)Nc2nc(-c3ccc(-c4ccccc4)cc3)cs2)CC1 | 23 | 18 | 0.8 | 31 | -58 | .
O=C(CSC1=NCCN1)NC12CC3CC(CC(C3)C1)C2 | 100* | 6 | 0.9 | -12 | 4 | -5
Cc1c([N+](=O)[O-])nnn1-c1cc(Cl)cc(Cl)c1 | 50* | 1 | 1 | -5 | 0 | -3
CC(CC(=O)Nc1ccccc1C(F)(F)F)c1ccccc1 (centres undefined) | 38 | 14 | 0.9 | 11 | 2 | .
O=C(c1cn(-c2ccccc2)nc1-c1ccc(Br)cc1)N1CCOCC1 | 0 | 8 | 0.9 | 0 | 8 | .
COc1ccc(-c2nnc(SCC(=O)Nc3ccc(C)cc3)n2C)cc1 | -1 | 21 | 0.8 | -10 | 0 | .
Cc1ccc(-c2onc3ccc(C=O)cc23)cc1 | 81* | 21 | 0.8 | -6 | 7 | -11
c1cc2c(cc1C1CCCCC1)c1c3n2CCCNC3CCC1 (centres undefined) | 100* | -17 | 1.2 | 91 | -8 | 17
CC(C)NCC(O)COc1ccc2c(c1)CCC2 (centres undefined) | 5 | 13 | 0.9 | -2 | 3 | .
Cc1ccc(Nc2ccc(NCc3ccccc3)nn2)cc1C | 28 | 11 | 0.9 | 33 | 0 | .
Clc1ccc(C2=Nc3cc(Cl)ccc3OC2)cc1 | -5 | 1 | 1 | 1 | 4 | .
CN1CC(c2ccccn2)C2(SC(=S)N(Cc3ccccc3)C2=O)C12C(=O)Nc1ccccc12 (centres undefined) | 100* | 25 | 0.8 | 5 | 3 | 14
COc1ccccc1-n1cnc2c(c1=O)c1nc3ccccc3nc1n2-c1ccc(C)c(C)c1 | 97* | 15 | 0.8 | 23 | -18 | 97*
CCOC(=O)c1c(NC(=O)CSc2nnc(C)s2)sc2c1CCCCC2 | 0 | 21 | 0.8 | 15 | 9 | .
SMILES | L major viab | Diaph inh CS | Diaph act CS | WT yeast gro inh | G6PDH CS | L major 1uM
Cn1nnnc1SCC(=O)N1c2ccccc2CCc2ccccc21 | -2 | 9 | 0.9 | -21 | -5 | .
COc1ccc(-n2nnnc2S(=O)(=O)CC(=O)N2CCCCC2)cc1 | 93* | 20 | 0.8 | -4 | 2 | 19
Cc1cc2nc3c(nc2cc1C)C1(C(=O)N(C)C)CCC3(C)C1(C)C (centres undefined) | 94* | 0 | 1 | 7 | 4 | -11
COC(=O)CS(=O)(=O)c1nnc([C@H](Cc2ccccc2)NC(=O)OC(C)(C)C)o1 | 101* | 10 | 0.9 | 2 | -15 | 0
O=C(/C=C/c1ccccc1[N+](=O)[O-])c1ccccc1Br | 100* | 8 | 0.9 | 69* | 2 | 27
CC1C(=O)N(Cc2ccc([N+](=O)[O-])cc2)c2ccccc2N1C(=O)C1CC1 (centres undefined) | 6 | 7 | 0.9 | 1 | 3 | .
Cc1[nH]n(-c2ncc(-c3ccccc3)s2)c(=O)c1C(c1ccc(Cl)cc1)C(C#N)C#N (centres undefined) | 35 | 24 | 0.8 | 8 | -9 | .
Clc1ccc(-c2nnc(-c3ccco3)nc2N2CCCCC2)cc1 | 64* | 6 | 0.9 | 66* | 1 | 25
COc1cc(Cl)ccc1NC(=O)COc1ccccc1C(=O)N1CCN(c2ccc(O)cc2)CC1 | 63* | 21 | 0.8 | -9 | 6 | 5
O=C(O)CC(NC(=S)NCc1ccccc1)C(=O)O (centres undefined) | 80* | 3 | 1 | -2 | 0 | 4
COC(=O)C[N+](C)(C)CC#Cc1ccccc1 | 53* | 9 | 0.9 | -15 | -2 | -17
COc1ccc(CN2CCC(CNC(=O)NC3CCCCC3)CC2)cc1 | 90* | 14 | 0.9 | 7 | 5 | 7
O=C1CCN(C(=O)c2cccs2)c2ccccc21 | -3 | 8 | 0.9 | -14 | 2 | .
Cc1c(C(=O)Nc2ccncc2)sc2nc(-c3ccc(F)cc3)cn12 | 99* | 17 | 0.8 | 12 | -45 | 19
Cc1ccc(OCC(O)CN2CCN(CC(O)COc3ccc(C)cc3)CC2)cc1 (centres undefined) | 57* | -3 | 1 | 3 | 3 | -6
CCc1nnc(NC(=O)CCC(=O)NC2CCCc3ccccc32)s1 (centres undefined) | 48 | 4 | 1 | 0 | 2 | .
COc1ccc(Br)cc1/C=N/NC(=O)c1ccco1 | 2 | 1 | 1 | 9 | 3 | .
COc1ccc(C(=O)NC(=S)NNC(=O)c2cnccn2)cc1 | 100* | 65* | 0.4 | -4 | -3 | 6
CC(=O)c1cc(CN2CCC(N3CCC(C(=O)NC(C)C)CC3)CC2)cs1 | -4 | 9 | 0.9 | 13 | 7 | .
CCN1CCN(C(=O)c2cc(S(=O)(=O)Nc3ccc(S(C)(=O)=O)cc3)ccc2Cl)CC1 | 1 | 0 | 1 | -12 | 2 | .
N#Cc1nc(-c2ccco2)oc1NCCCn1ccnc1 | -4 | -3 | 1 | 2 | 7 | .

Screening results as filed in PubChem.
